Screening results: PubChem BioAssay, several laboratories
Rows were chosen to be rich in hits. Some 0.99% of all compounds tested hit in one or more screens of this group.
Arrestin-AP2 inh: blocks beta-arrestin peptide binding to AP2 adaptin; AID 504490; FITC-arrestin peptide / GST-AP2 beads, flow cytometry; AP2 beta2 appendage carries R879A mutation; inhibition, % at 10 µM; 0.31% of 340,000 active;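 active = inhibition above a set limit, near 3 SD of compounds lacking own fluorescence, cut at about 54% in these data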;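 note: plate controls were DMSO wells for no effect and 5 µM unlabelled arrestin peptide for full effect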
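Test system: GST-tagged AP2 beta2-adaptin appendage (R879A) on 4 µm glutathione beads; also added: fluorescein-tagged arrestin peptide at 50 nM final; timing: 12 min plus 1 h, RT; signal: flow cytometry, FL1 (488/535 nm); read-out: percent drop in bead-associated FITC signal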
GSK3 alpha inh: human GSK-3 alpha kinase inhibition; inhibition, % at 10 µM; AID 2650; ADP-Glo luminescence, 60 min; 0.1% of 320,000 active;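 active = more than half of replicates show inhibition above 20%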;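 note: GST-tagged GSK-3 alpha with peptide substrate and 25 µM ATP; 0% = DMSO neutral wells and 100% = GW8510 positive control wells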
Target sequence (P49840 whole entry, looked up): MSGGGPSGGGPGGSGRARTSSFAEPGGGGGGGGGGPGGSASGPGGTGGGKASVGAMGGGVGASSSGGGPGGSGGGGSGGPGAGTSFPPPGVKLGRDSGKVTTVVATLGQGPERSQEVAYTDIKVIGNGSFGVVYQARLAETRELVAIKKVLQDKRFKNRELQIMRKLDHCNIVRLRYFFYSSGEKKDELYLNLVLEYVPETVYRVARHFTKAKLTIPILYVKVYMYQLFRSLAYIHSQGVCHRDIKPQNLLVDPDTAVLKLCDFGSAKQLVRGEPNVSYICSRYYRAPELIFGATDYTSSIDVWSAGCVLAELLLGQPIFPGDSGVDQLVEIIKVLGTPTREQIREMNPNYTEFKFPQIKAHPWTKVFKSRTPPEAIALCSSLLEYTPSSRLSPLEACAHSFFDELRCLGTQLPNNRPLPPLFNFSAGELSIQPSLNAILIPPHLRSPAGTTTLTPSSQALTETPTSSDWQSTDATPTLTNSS
STK33 kinase inh: inhibitors of human STK33 kinase; purified STK33, MBP phosphorylation, ADP-Glo luminescence; inhibition, % at 10 µM; AID 2661; 0.073% of 320,000 active;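 active = inhibition at or above 25%, using the most active replicate where run in duplicate; inactive = inhibition below 25%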
DYRK1A inh: Dyrk1A (rat) kinase inhibition; Q63470; ADP-Glo luminescence, NFATc1 peptide; inhibition, % at 12.5 µM; 0.43% of 310,000 active; AID 504441; in the data active = inhibition above about 50%;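 note: plate controls were vehicle with enzyme for no effect and no enzyme for full effect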
Rin1-Abl PPI inh: blocks binding of human Rin1 to Abl; TR-FRET Rin1/Abl binding, biochemical; inhibition, % at 7.35 µM; P00519+Q13671; 0.4% of 360,000 active; in the data active = inhibition above about 5%, passing the limit was not always enough
GSK3beta inhib: blocks human GSK3beta kinase activity; P49841; GST-GSK3beta kinase, ADP-Glo luminescence, 60 min; stronger effect = lower value; activity score (negative = inhibition), % at 10 µM; 0.038% of 300,000 active; AID 2097;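 active = more than half of replicate wells score below -50%, meaning over 50% inhibition versus plate controls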;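 note: 0% = median DMSO wells and -100% = median GW8510 positive control wells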
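Test system: GST-tagged human GSK3beta kinase, cell-free; evaluation: activity score scaled between in-plate DMSO and GW8510 controls; measured by: ADP-Glo luminescence; incubation: 60 min reaction, RT; benchmarks: DMSO and 20 µM GW8510; reagent: peptide substrate plus 25 µM ATP (final); medium: Tris/MgCl2 kinase buffer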
ADP-Glo artifact: interferes with ADP-Glo luciferase readout without Dyrk1A. AID 588348. AC50, µM (doses to about 12 µM), for the others: at the highest dose activity change, negative = inhibition. 1,300 tested, under 10 active. shares compounds with DYRK1A inh. ADP-Glo luciferase artifact assay, no Dyrk1A, luminescence;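 active = fitted half-maximal dose AC50 no more than ten times the top valid tested dose, with luminescence dropping as dose rises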
Starred values were filed as active, the others as inactive; · = not tested or not shown.

SMILES | Arrestin-AP2 inh | GSK3 alpha inh | STK33 kinase inh | DYRK1A inh | Rin1-Abl PPI inh | GSK3beta inhib | ADP-Glo artifact
CCCCNC(=O)C1(C)CCN1C(=O)c1cc(-c2cccs2)oc1C (configuration not stated) | · | · | · | · | -5.5 | · | ·
CC(C)Nc1nc(NCCN2CCCC2)c2sc(-c3ccccc3)cc2n1 | · | · | · | · | -2.5 | · | ·
COc1ccc2cc3cc(C(=O)NCCCN4CCOCC4)oc3nc2c1 | 5.0 | 3.1 | 0.5 | 57.6* | -7.7 | -3.3 | 9.1%
CCN1CCN(c2nc(-c3ccccc3Cl)nc3ccccc23)CC1 | 3.5 | 3.2 | 0.8 | 15.2 | -1.5 | -4.0 | ·
O=c1cc(-c2ccccc2)oc2cc(O)c(O)c(O)c12 | 29.3 | · | · | 57.3* | 20.6* | · | 10.4%
CCC1(CC)NC(=O)N(CC(=O)Nc2sc3c(c2C(N)=O)CCC3)C1=O | 7.3 | 28.0 | 0.6 | 65.5* | 0.6 | -8.9 | 2.0%
COC(=O)c1nccc2c1[nH]c1ccccc12 | 3.1 | 3.2 | 5.0 | 65.8* | -4.2 | -2.5 | 9.2%
CC(=O)c1cccc(NC(=O)Nc2ccc3c(c2)N(C)C(=O)CS3)c1 | 1.7 | -2.3 | 4.4 | 50.1* | -1.7 | 1.8 | 8.1%
O=C(Nc1ccc(S(=O)(=O)N2CCCC2)cc1)C1CCN(S(=O)(=O)c2ccc(F)cc2)CC1 | -7.6 | -0.9 | 0.0 | · | -0.5 | 2.4 | ·
O=C(O)c1ccc(/C=N/Nc2ccc(C(F)(F)F)cn2)cc1 | 1.3 | · | · | 54.0* | 0.2 | -41.7 | 8.7%
O=C1CC(c2ccc(S(=O)(=O)NC3CC3)cc2)CN1 (configuration not stated) | 12.2 | -1.5 | -1.2 | 58.3* | -4.8 | -7.8 | 9.9%
COc1ccc(N=Nc2c(C)n[nH]c2C)cc1 | 8.5 | 7.4 | 11.7 | 52.2* | -3.2 | 0.1 | 9.0%
COc1cccc(NC(=O)C2CSC3(C)CCC(=O)N23)c1 (configuration not stated) | -3.6 | -0.8 | -0.3 | 6.0 | 2.9 | 2.2 | ·
COc1cccc(C(=O)Nc2ccc(F)c(F)c2F)c1 | 3.4 | -1.2 | -0.5 | 50.9* | -2.2 | 0.7 | 7.6%
O=C(Nc1ccc(S(=O)(=O)N2CCCCC2)cc1)C1CC(=O)N(c2ccccc2)C1 (configuration not stated) | -2.3 | -0.7 | -0.9 | 0.1 | 3.8 | -2.1 | ·
Cn1c(=O)c(C(=O)c2ccc(S(C)(=O)=O)c(Cl)c2Cl)c(O)c2ccccc21 | -13.0 | 0.7 | -2.4 | -0.1 | 0.1 | 4.8 | ·
CC1(c2nnc(-c3ccccc3)o2)CC(c2ccccc2)=NO1 (configuration not stated) | 15.9 | -3.4 | -0.3 | -5.8 | -0.2 | 0.1 | ·
CCOC(=O)CC1(C)NC(C(=O)O)C(C)(C)S1 (configuration not stated) | 29.2 | · | · | -0.2 | 4.8 | · | ·
O=C1Nc2ccccc2N=C(c2ccccc2)C1Br (configuration not stated) | -21.2 | -1.8 | 9.1 | 2.5 | 2.8 | -5.0 | ·
CCOc1ccc(NS(=O)(=O)c2c(C(=O)N3CCCCCC3)c(C)n(C)c2C)cc1 | -8.2 | 0.5 | -1.0 | -2.5 | 4.3 | -1.4 | ·
COc1ccc2cc3cc(C(=O)NCCN4CCN(Cc5ccccc5)CC4)oc3nc2c1 | -6.4 | 2.4 | -0.3 | 51.7* | -8.5 | 5.3 | 9.3%
CN(C(=O)c1ccc(NC(=O)Cc2cccc(NC(=O)C3CCN(C(=O)C4CCC4)CC3)c2)cc1)C1CCCC1 | 3.1 | 0.7 | 0.4 | 13.9 | -0.9 | · | ·
COc1ccc(C=C2C(=O)c3ccccc3C2=O)cc1O | 6.1 | 8.5 | 10.7 | 84.4* | -3.4 | -1.5 | -5.0%
Oc1ccc2c(ccc3[nH]cnc32)c1 | 33.2 | 1.9 | 12.8 | 79.0* | -2.5 | 1.9 | 7.1%
O=c1[nH]c2ccccc2c(O)c1-[n+]1ccccc1 | -3.1 | -2.1 | -2.5 | -0.9 | 2.4 | 0.5 | ·
COc1nc(C)ccc1-c1noc(-c2ccccn2)n1 | -4.4 | 0.6 | 0.5 | 56.7* | 2.5 | 1.1 | 8.4%
CCCCN(CC)CCCNC(=O)c1cc2cc3ccc(OC)cc3nc2o1 | 6.2 | -12.6 | 2.0 | 50.2* | -4.7 | -3.0 | 9.0%
O=C1CCCc2c1cc(C(=O)NCCCN1CCOCC1)c(=O)n2-c1ccc(Cl)cc1 | 30.3 | 0.7 | 1.0 | 58.0* | -1.8 | -2.8 | 11.6%
